Experimental data as given in ChEMBL document CHEMBL1156735, “Might adrenergic alpha2C-agonists/alpha2A-antagonists become novel therapeutic tools for pain treatment with morphine?” (J Med Chem, 2009).

Key:
[1] = biological target: T1, Alpha-2C adrenergic receptor (Homo sapiens) (UniProt P18825); assay: Intrinsic activity at human Alpha-2C adrenoceptor expressed in CHO cells assessed as extracellular acidification by cytosensor microphysiometry relative to noradrenaline; type: cell-based
T1 sequence (whole entry): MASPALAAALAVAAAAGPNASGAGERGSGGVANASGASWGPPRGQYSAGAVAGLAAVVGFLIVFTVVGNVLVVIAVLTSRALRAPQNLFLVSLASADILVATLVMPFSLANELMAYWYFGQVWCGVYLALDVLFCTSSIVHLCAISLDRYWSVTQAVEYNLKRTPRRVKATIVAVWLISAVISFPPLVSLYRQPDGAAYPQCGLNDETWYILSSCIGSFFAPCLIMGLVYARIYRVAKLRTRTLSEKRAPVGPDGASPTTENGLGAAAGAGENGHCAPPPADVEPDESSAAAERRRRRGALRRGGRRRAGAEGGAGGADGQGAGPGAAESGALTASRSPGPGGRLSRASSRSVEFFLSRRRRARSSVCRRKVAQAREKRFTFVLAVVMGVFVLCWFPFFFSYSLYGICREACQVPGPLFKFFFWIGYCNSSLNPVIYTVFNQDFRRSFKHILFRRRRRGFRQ
Method in brief: (§1)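 Cytosensor microphysiometry on the same CHO cell lines expressing individual human α2-AR subtypes. pEC50, pKb and intrinsic activity were derived, with ia expressed as a fraction of full agonist (-)-noradrenaline (taken as 1). ia <0.3 was scored not active. Values are mean ± SEM of three to six separate experiments.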

[2] = biological target: T2, Alpha-2B adrenergic receptor (Homo sapiens) (UniProt P18089); assay: Intrinsic activity at human alpha2B adrenoceptor expressed in CHO cells assessed as extracellular acidification by cytosensor microphysiometry relative to noradrenaline; type: cell-based; method in brief: as §1
T2 sequence (whole entry): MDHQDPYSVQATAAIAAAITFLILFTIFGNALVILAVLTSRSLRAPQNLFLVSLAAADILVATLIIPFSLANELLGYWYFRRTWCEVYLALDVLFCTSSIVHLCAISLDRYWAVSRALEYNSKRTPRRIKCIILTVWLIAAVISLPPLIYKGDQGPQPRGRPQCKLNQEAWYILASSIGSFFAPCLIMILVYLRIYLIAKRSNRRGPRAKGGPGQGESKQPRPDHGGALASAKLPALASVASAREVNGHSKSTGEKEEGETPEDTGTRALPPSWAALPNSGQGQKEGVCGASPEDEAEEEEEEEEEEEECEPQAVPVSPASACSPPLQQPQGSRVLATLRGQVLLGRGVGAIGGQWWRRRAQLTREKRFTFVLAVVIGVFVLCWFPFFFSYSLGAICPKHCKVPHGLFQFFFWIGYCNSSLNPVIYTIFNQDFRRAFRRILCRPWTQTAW

[3] = biological target: T3, Alpha-2C adrenergic receptor (Homo sapiens, UniProt P18825); assay: Displacement of [3H]RX821002 from human Alpha-2C adrenoceptor expressed in CHO cell membrane after 30 mins by liquid scintillation counting; type: cell membranes
T3 sequence (P18825 whole entry): T1 sequence (whole entry)
Method in brief: (§2)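 Competition binding against [3H]RX 821002 on membrane preparations from CHO cells, each line expressing one human α2-AR subtype (α2A, α2B or α2C); affinities reported as pKi.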

[4] = biological target: T3, Alpha-2C adrenergic receptor; assay: Agonist activity at human Alpha-2C adrenoceptor expressed in CHO cells assessed as extracellular acidification by cytosensor microphysiometry; type: functional, cell-based; method in brief: as §1
[5] = biological target: T4, Alpha-2B adrenergic receptor (Homo sapiens, UniProt P18089); assay: Agonist activity at human alpha2B adrenoceptor expressed in CHO cells assessed as extracellular acidification by cytosensor microphysiometry; type: functional, cell-based; method in brief: as §1
T4 sequence (P18089 whole entry): T2 sequence (whole entry)

[6] = biological target: T4, Alpha-2B adrenergic receptor; assay: Displacement of [3H]RX821002 from human alpha2B adrenoceptor expressed in CHO cell membrane after 30 mins by liquid scintillation counting; type: cell membranes; method in brief: as §2
[7] = biological target: T5, Alpha-2A adrenergic receptor (Homo sapiens) (UniProt P08913); assay: Antagonist activity at human alpha2A adrenoceptor expressed in CHO cells assessed as extracellular acidification by cytosensor microphysiometry; type: functional, cell-based; method in brief: as §1
T5 sequence (whole entry): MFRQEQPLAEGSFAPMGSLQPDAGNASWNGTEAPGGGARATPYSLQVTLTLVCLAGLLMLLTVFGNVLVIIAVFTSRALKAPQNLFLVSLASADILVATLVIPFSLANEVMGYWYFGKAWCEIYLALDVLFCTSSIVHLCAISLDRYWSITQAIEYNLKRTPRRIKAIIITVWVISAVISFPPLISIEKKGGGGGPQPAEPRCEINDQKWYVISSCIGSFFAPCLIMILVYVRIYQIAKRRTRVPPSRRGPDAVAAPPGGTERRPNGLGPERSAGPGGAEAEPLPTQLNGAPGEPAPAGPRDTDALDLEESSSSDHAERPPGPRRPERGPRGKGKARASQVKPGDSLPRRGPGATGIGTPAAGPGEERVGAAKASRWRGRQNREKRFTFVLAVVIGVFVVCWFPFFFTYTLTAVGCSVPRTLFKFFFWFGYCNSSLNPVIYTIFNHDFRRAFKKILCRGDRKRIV

[8] = biological target: T6, Alpha-2A adrenergic receptor (Homo sapiens, UniProt P08913); assay: Displacement of [3H]RX821002 from human alpha2A adrenoceptor expressed in CHO cell membrane after 30 mins by liquid scintillation counting; type: cell membranes; method in brief: as §2
T6 sequence (P08913 whole entry): T5 sequence (whole entry)

| Compound | Intrinsic activity [1] | Intrinsic activity [2] | Ki [3] [nM] | EC50 [4] [nM] | EC50 [5] [nM] | Ki [6] [nM] | pKb [7] | Ki [8] [nM] |
| --- | --- | --- | --- | --- | --- | --- | --- | --- |
| NC[C@H](O)c1ccc(O)c(O)c1 | 1 | 1 | – | – | – | – | – | – |
| c1ccc(C2CC2)c(OCC2=NCCN2)c1 [CIRAZOLINE] | 0.8 | 1 | 550 | 398 | 1000 | 525 | 6.4 | 58.9 |
